For one experiment, the system named is DeHa4. As to the kind of experiment: fluoride ion probe, Lineweaver-Burk. Format: biochemical, Delftia acidovorans. Particulars: pH 7, PBS, 37 °C, 28 h. A digest of the protocol:
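Cobalt-affinity-purified enzyme from E. coli BL21 DE3 (pET15b), 250 μg in 0.5 mL with MFA (0.4–3 mM) or DFA (10–120 mM), 28 h, 250 rpm. Samples diluted in low-level TISAB and water, then read by fluoride electrode against NaF calibration (0–20 μM, second-order polynomial fit). Product equals fluoride for MFA and half of fluoride for DFA. Velocity is product per hour. 4–6 independent runs.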

In the next experiment the target is T1, DeHa2 (Delftia acidovorans, UniProt Q7DI63).
T1 sequence (Q7DI63 1-224): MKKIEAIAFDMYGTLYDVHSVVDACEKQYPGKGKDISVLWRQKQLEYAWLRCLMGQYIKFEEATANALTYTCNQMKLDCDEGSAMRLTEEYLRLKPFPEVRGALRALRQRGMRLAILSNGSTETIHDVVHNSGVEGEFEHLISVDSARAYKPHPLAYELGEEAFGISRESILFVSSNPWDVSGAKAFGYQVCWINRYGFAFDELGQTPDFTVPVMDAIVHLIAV
As to the kind of experiment: fluoride ion probe, Lineweaver-Burk. Particulars: pH 7, PBS, 37 °C, 28 h. Format: biochemical.

With `O=C(O)C(F)F` [DFA, difluoroacetate], the Michaelis constant (Km) (as a rule, the substrate concentration at which the rate is half of its maximum) with DeHa4 came out at 39 ± 2.36 mM.

For the compound `O=C(O)CF` [MFA, monofluoroacetate], the Km in the experiment on DeHa4 was 2.19 ± 0.37 mM; on DeHa2, 5.47 ± 1.54 mM.

Source of the values: paper PMC11223199 (ACS Omega, 2024).
